Results published in ChEMBL document CHEMBL4715907, “Cytoprotective activities of kinetin purine isosteres” (Bioorg Med Chem, 2021).
The source made the active and inactive calls. The rule behind the calls is not given here.

Tests used:
GM04663 = test: Cytoprotective activity in human GM04663 cells assessed as aberrant splicing of ELP1 mRNA expression at 50 uM incubated for 24 hrs by RT-PCR anlaysis; format: functional, cell-based
Outline: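 GM04663 patient fibroblasts, about 500,000 per 10 cm dish in DMEM with 10% FBS, were grown overnight and then treated 24 h at 50 µM, with DMSO vehicle. Total RNA was extracted with Trizol and reverse-transcribed. ELP1 nt 2194–2593 (NM_003640.5) was amplified over 34 cycles with 63.8 °C annealing. Wild-type and aberrant transcripts were quantified by peak area against DNA standards of known size and concentration.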

[1] = Stability in human plasma assessed as parent compound remaining at 2 uM measured up to 120 mins by RF-MS analysis; format: ADME, cell-free; settings: read-out: Stabilty
[2] = Stability in human liver microsomes assessed as parent compound remaining at 2 uM measured up to 60 mins by RF-MS analysis; format: ADME, Microsome; settings: read-out: Stabilty
[3] = Apparent permeability of compound in human Caco2 cells; format: ADME, cell-based; settings: Caco-2
[4] = Apparent permeability of compound in MDCK-MDR1 cells; format: ADME, cell-based, Canis lupus familiaris; settings: dog
Outline: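 MDCK-MDR1 cells formed monolayers on 1 µm pore Transwell filters, used only if intact by Lucifer Yellow rejection. Cells were washed with HBSS and pre-equilibrated at pH 7.4 for 1 h, then exposed to 10 µM compound in HBSS pH 7.4 for 1 h, apical-to-basal and basal-to-apical. Donor and acceptor were quantified by RapidFire MS/MS (MRM). Papp = (dQ/dt)/(C0 × A), duplicates.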

[5] = Protein binding in human plasma at 10 uM after 4 hrs by RF-MS analysis; format: ADME, cell-free; settings: read-out: PPB (converted)
SH-SY5Y [6] = test: Cytoprotective activity against glutamate-induced human ATRA-differentiated SH-SY5Y cells assessed as reduction in oxidative stress […] by dihydroethidium staining based assay; format: functional, cell-based; settings: dose 0.1-10 µM
SH-SY5Y [7] = test: Cytoprotective activity against glutamate-induced ATRA-differentiated human SH-SY5Y cells assessed as reduction in cell death at 10 uM after 24 hrs by propidium iodide staining based assay relative to control; format: functional; design: scale not given: the % may be the effect or the level left
Outline: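 SH-SY5Y cells (20,000/well) differentiated 48 h with 10 µM ATRA in DMEM/F12 with 1% FBS. Medium replaced by fresh DMEM/F12 with 1% FBS containing test compound at 0.1, 1 or 10 µM; DMSO vehicle as negative control. Cells exposed immediately to 160 mM glutamate for 24 h. Dead cells stained with propidium iodide (1 µg/mL final, 15 min, rt); fluorescence read at ex 535/em 617 nm.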

[8] = Drug degradation in human liver microsomes at 2 uM measured up to 60 mins by RF-MS analysis; format: ADME, Tissue, Microsome; settings: read-out: Drug degradation
GM04078 [9] = test: Cytoprotective activity against BSO-induced toxicity in human GM04078 cells assessed as restoring GSH level […] by confocal microscopic method; format: functional, cell-based; settings: time 32.0 hrs
SH-SY5Y [10] = test: Cytoprotective activity against glutamate-induced human ATRA-differentiated SH-SY5Y cells from ECACC assessed as reduction in oxidative stress at 10 uM after 24 hrs by dihydroethidium staining based assay; format: functional, cell-based
GM04078 [11] = test: Cytoprotective activity against BSO-induced toxicity in human GM04078 cells assessed as restoring FXN protein expression at 10 to 50 uM after 48 hrs by immunodetection assay; format: functional, cell-based; settings: dose 10-50 µM
Outline: (§1)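 GM04078 cells (about 1.4 million per 10 cm dish, DMEM with 10% FBS) were treated 24 h after seeding at 10 and 50 µM and harvested after 48 h. Lysates in Laemmli buffer were normalized by Bradford, 25–40 µg run on 12.5% SDS-PAGE and transferred to PVDF. Blots were probed with anti-frataxin mouse antibody (18A5DB1), actin as loading control, HRP secondary and ECL.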

GM04078 [12] = test: Cytoprotective activity against BSO-induced toxicity in human GM04078 cells assessed as restoring FXN protein expression at 10 to 50 uM after 48 hrs by Western blot analysis; format: functional, cell-based; settings: dose 10-50 µM; outline: as §1
GM04078 [13] = test: Cytoprotective activity against BSO-induced toxicity in human GM04078 cells assessed as increase in cell viability preincubated for 24 hrs followed by BSO-stimulation and […] by resazurin fluorescence based assay; format: functional
GM04078 [14] = test: Cytoprotective activity against BSO-induced toxicity in human GM04078 cells assessed as increase in cell viability at 10 to 50 uM preincubated for 24 hrs followed by BSO-stimulation and […] by resazurin fluorescence based assay; format: functional; settings: dose 10-50 µM
[15] = molecular target: T1, Frataxin, mitochondrial (Homo sapiens) (UniProt Q16595); test: Inhibition of His6-tagged-thrombin cleavage site-fused FXN (79 to 207 residues) (unknown origin) assessed as increase in Fe-S cluster biosynthesis at 30 to 500 uM by UV-visible spectroscopy relative to control; settings: dose 30-500 µM
T1 sequence (whole entry): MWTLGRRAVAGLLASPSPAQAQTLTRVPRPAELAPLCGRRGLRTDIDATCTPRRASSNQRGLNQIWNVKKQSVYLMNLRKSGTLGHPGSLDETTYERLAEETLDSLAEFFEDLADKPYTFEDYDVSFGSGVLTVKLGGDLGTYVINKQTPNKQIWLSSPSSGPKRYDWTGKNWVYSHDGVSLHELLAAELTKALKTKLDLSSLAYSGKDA
Outline: (§2)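 Mouse ISC machinery reconstituted in vitro from purified proteins under anaerobic conditions. Buffer was 50 mM Tris, 150 mM NaCl, pH 8, with 50 µM apo-ISCU loaded with one equivalent Fe2+, 5 µM NFS1-ISD11-ACP, 5 µM FDX2, 2 µM FDXR and 100 µM NADPH. Compounds in DMSO were tested at 30, 50, 100, 200 and 500; DMSO was equalized. 5 µM FXN served as positive control. Run in triplicate.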

[16] = molecular target: T1, Frataxin, mitochondrial (Homo sapiens); test: Activation of His6-tagged-thrombin cleavage site-fused FXN (79 to 207 residues) (unknown origin) assessed as increase in Fe-S cluster biosynthesis at 30 to 500 uM by UV-visible spectroscopy relative to control; settings: dose 30-500 µM; outline: as §2

SMILES	Activity (GM04663)	remaining at 2 h, 2 µM [1] [%]	remaining at 1 h, 2 µM [2] [%]	Papp [3] [×10⁻⁶ cm/s]	Papp [4] [×10⁻⁶ cm/s]	fraction unbound at 4 h, 10 µM [5]	also measured
c1coc(CNc2ncnc3cc[nH]c23)c1	Active	83	78	7.6	16.3	0.871	–
Clc1nc(NCc2ccco2)c2[nH]ccc2n1	Active	83	78	7.6	16.3	0.871	Activity (SH-SY5Y [6]): Dose-dependent effect; Activity (SH-SY5Y [7]): 10%
Cc1ccc(CNc2ncnc3[nH]ncc23)o1	inactive	–	–	–	–	–	–
Clc1nc(NCc2ccco2)c2[nH]cnc2n1	–	83	78	7.6	16.3	0.871	–
CN(Cc1ccco1)c1ncnc2c1cnn2C	inactive	–	–	–	–	–	–
c1coc(CNc2ncnc3occc23)c1	Active	83	78	7.6	16.3	0.871	–
Cc1ccc(C(C)Nc2ncnc3c2cnn3C)o1 (configuration not stated)	inactive	–	–	–	–	–	–
c1coc(CNc2ccnc3[nH]cnc23)c1	–	83	78	7.6	16.3	0.871	–
Cc1oc2ncnc(NCc3ccco3)c2c1C	Active	83	78	7.6	16.3	0.871	Activity (SH-SY5Y [6]): Dose-dependent effect; metabolised at 1 h, 2 µM [8]: > 50%; Activity (SH-SY5Y [7]): 10%
Cl.c1coc(CNc2ncnc3ccccc23)c1	Active	83	78	7.6	16.3	0.871	–
Clc1cc2[nH]cnc2c(NCc2ccco2)n1	–	83	78	7.6	16.3	0.871	Activity (SH-SY5Y [6]): Dose-dependent effect; Activity (GM04078 [9]): inactive; Activity (SH-SY5Y [10]): Active; Activity (GM04078 [11]): inactive; Activity (GM04078 [12]): inactive; Activity (GM04078 [13]): Dose-dependent effect; Activity (GM04078 [14]): Active; Activity (SH-SY5Y [7]): 10%; inhibition [15]: Active
c1coc(CNc2ncnc3cn[nH]c23)c1	inactive	83	78	7.6	16.3	0.871	–
c1coc(CNc2ncnc3[nH]ccc23)c1	Active	83	78	7.6	16.3	0.871	–
c1coc(CNc2nccc3[nH]cnc23)c1	–	83	78	7.6	16.3	0.871	Activity [16]: 0.5%; Activity (GM04078 [13]): Dose-dependent effect
Clc1cc(NCc2ccco2)c2nc[nH]c2n1	–	83	78	7.6	16.3	0.871	–
Clc1nc(NCc2ccco2)c2cc[nH]c2n1	Active	83	78	7.6	16.3	0.871	–
c1coc(CNc2ncnc3[nH]nnc23)c1	inactive	83	78	7.6	16.3	0.871	–
c1coc(CNc2ncnc3[nH]cnc23)c1 [KINETIN]	–	83	78	7.6	16.3	0.871	–
c1coc(CNc2ccnc3ccnn23)c1	–	83	78	7.6	16.3	0.871	–
c1coc(CNc2ncnc3sccc23)c1	Active	83	78	7.6	16.3	0.871	–
c1coc(CNc2ncnc3ccsc23)c1	Active	83	78	7.6	16.3	0.871	metabolised at 1 h, 2 µM [8]: > 50%
Cc1ccc(CN(C)c2ncnc3c2cnn3C)o1	inactive	–	–	–	–	–	–
